According to ChEMBL document CHEMBL1153856, “Synthesis and spectral characterization of a new class of N-(N-methylpiperazinoacetyl)-2,6-diarylpiperidin-4-ones: antimicrobial, analgesic and antipyretic studies” (2009):
In brackets after ≈: the same amount, converted by molar mass.

Assays:
Format in all cases: functional
Rattus norvegicus [1] = test: Antipyretic activity against brewer's yeast-induced hyperthermia in Wistar rat assessed as change in rectal temperature at 30 mg/kg, po after 120 mins
Outline: (§1)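 Wistar rats of both sexes, 200–250 g, received brewer's yeast in normal saline sc. Rectal temperature was taken with a digital thermometer (precision 0.1 °C). At 18 h, rats whose temperature had risen 0.3–0.5 °C were selected. Test compounds (30 or 60 mg/kg) or indomethacin (5 mg/kg) were given orally in 1% CMC; controls received vehicle only. Temperature was measured at 30, 60, 90, 120 and 150 min, mean ± SEM.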

Rattus norvegicus [2] = test: Antipyretic activity against brewer's yeast-induced hyperthermia in Wistar rat assessed as change in rectal temperature at 30 mg/kg, po after 60 mins; outline: as §1
Pseudomonas aeruginosa = test: Antimicrobial activity against Pseudomonas aeruginosa after 24 hrs by twofold serial dilution method
Outline: (§2)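 Twofold serial broth dilution in nutrient broth at pH 7.4 ± 0.2. Compound stocks were 1 mg/mL in DMSO, diluted 1:5 into seeded broth, then six serial dilutions. Inocula came from 24 h nutrient-agar cultures, final 10⁵ cfu/mL. Incubation was 37 ± 1 °C for 24 h, with growth and solvent controls. MIC was read visually; ciprofloxacin was the standard.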

Rattus norvegicus [3] = test: Antipyretic activity against brewer's yeast-induced hyperthermia in Wistar rat assessed as change in rectal temperature at 60 mg/kg, po after 120 mins; outline: as §1
Rattus norvegicus [4] = test: Antipyretic activity against brewer's yeast-induced hyperthermia in Wistar rat assessed as change in rectal temperature at 60 mg/kg, po after 60 mins; outline: as §1
Staphylococcus aureus = test: Antimicrobial activity against Staphylococcus aureus after 24 hrs by twofold serial dilution method; outline: as §2
Rattus norvegicus [5] = test: Antipyretic activity against brewer's yeast-induced hyperthermia in Wistar rat assessed as change in rectal temperature at 30 mg/kg, po after 30 mins; outline: as §1
Rattus norvegicus [6] = test: Antipyretic activity against brewer's yeast-induced hyperthermia in Wistar rat assessed as change in rectal temperature at 30 mg/kg, po after 90 mins; outline: as §1
Mus musculus [7] = test: Analgesic activity in albino mouse assessed as inhibition of acetic acid-induced writhing response at 60 mg/kg, po administered 1 hr prior to acetic acid challenge relative to control
Outline: (§3)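 Albino mice of both sexes, 20–25 g, n = 6 per group. Doses of 30, 60 or 90 mg/kg were given orally as suspensions in 1% sodium CMC. 1 h later, 1% acetic acid in normal saline (10 mL/kg) was injected ip. Complete extension of either hind limb counted as a writhe. Counting started 5 min after injection and ran 30 min. Results are % inhibition = [1 − T/C] × 100 versus vehicle controls, mean ± SEM.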

Candida albicans = test: Antimicrobial activity against Candida albicans after 72 to 96 hrs by twofold serial dilution method
Outline: (§4)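 Twofold serial broth dilution in Sabouraud dextrose broth at pH 5.6. Spores came from 1–7-day Sabouraud agar slants, final inoculum 1.1–1.5 × 10² cfu/mL. Compound stocks were 1 mg/mL in DMSO, diluted 1:5 into seeded broth, then six serial dilutions. Incubation was 28 ± 1 °C for 72–96 h, with growth and solvent controls. MIC was read visually; amphotericin B was the standard.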

[8] = test system: Salmonella enterica subsp. enterica serovar Typhi str. CT18; test: Antimicrobial activity against Salmonella typhi after 24 hrs by twofold serial dilution method; outline: as §2
Rattus norvegicus [9] = test: Antipyretic activity against brewer's yeast-induced hyperthermia in Wistar rat assessed as change in rectal temperature at 60 mg/kg, po after 150 mins; outline: as §1
Mus musculus [10] = test: Analgesic activity in albino mouse assessed as inhibition of acetic acid-induced writhing response at 90 mg/kg, po administered 1 hr prior to acetic acid challenge relative to control; outline: as §3
Mus musculus [11] = test: Analgesic activity in albino mouse assessed as inhibition of acetic acid-induced writhing response at 30 mg/kg, po administered 1 hr prior to acetic acid challenge relative to control; outline: as §3
Aspergillus niger = test: Antimicrobial activity against Aspergillus niger after 72 to 96 hrs by twofold serial dilution method; outline: as §4
Rattus norvegicus [12] = test: Antipyretic activity against brewer's yeast-induced hyperthermia in Wistar rat assessed as change in rectal temperature at 60 mg/kg, po after 90 mins; outline: as §1
Escherichia coli = test: Antimicrobial activity against Escherichia coli after 24 hrs by twofold serial dilution method; outline: as §2
Klebsiella pneumoniae = test: Antimicrobial activity against Klebsiella pneumoniae after 24 hrs by twofold serial dilution method; outline: as §2
Rattus norvegicus [13] = test: Antipyretic activity against brewer's yeast-induced hyperthermia in Wistar rat assessed as change in rectal temperature at 30 mg/kg, po after 150 mins; outline: as §1
Rattus norvegicus [14] = test: Antipyretic activity against brewer's yeast-induced hyperthermia in Wistar rat assessed as change in rectal temperature at 60 mg/kg, po after 30 mins; outline: as §1
Rhizopus = test: Antimicrobial activity against Rhizopus sp. after 72 to 96 hrs by twofold serial dilution method; outline: as §4
Aspergillus flavus = test: Antimicrobial activity against Aspergillus flavus after 72 to 96 hrs by twofold serial dilution method; outline: as §4

Row | Structure (SMILES) | Activity (Rattus norvegicus [1]) [°C] | Activity (Rattus norvegicus [2]) [°C] | MIC (Pseudomonas aeruginosa) [µg/mL] | Activity (Rattus norvegicus [3]) [°C] | Activity (Rattus norvegicus [4]) [°C] | MIC (Staphylococcus aureus) [µg/mL] | Activity (Rattus norvegicus [5]) [°C] | Activity (Rattus norvegicus [6]) [°C] | inhibition in vivo at 60 mg/kg (Mus musculus [7]) [%] | MIC (Candida albicans) [µg/mL] | MIC [8] [µg/mL] | Activity (Rattus norvegicus [9]) [°C] | inhibition in vivo at 90 mg/kg (Mus musculus [10]) [%] | inhibition in vivo at 30 mg/kg (Mus musculus [11]) [%] | MIC (Aspergillus niger) [µg/mL] | Activity (Rattus norvegicus [12]) [°C] | MIC (Escherichia coli) [µg/mL] | MIC (Klebsiella pneumoniae) [µg/mL] | MIC (Rhizopus) [µg/mL] | MIC (Aspergillus flavus) [µg/mL] | also measured
1 | COc1ccc(C2CC(=O)C(C)C(c3ccc(OC)cc3)N2C(=O)CN2CCN(C)CC2)cc1 (centres undefined) | 37.5 | 37.8 | 50 (≈ 107 µM) | 37.3 | 37.7 | 100 (≈ 215 µM) | 37.9 | 37.6 | 70.3 | 25 (≈ 53.7 µM) | 200 (≈ 430 µM) | 37.01 | 48 | 48.2 | 100 (≈ 215 µM) | 37.5 | 50 (≈ 107 µM) | 100 (≈ 215 µM) | 50 (≈ 107 µM) | 50 (≈ 107 µM) | Activity (Rattus norvegicus [13]): 37.2 °C; Activity (Rattus norvegicus [14]): 37.85 °C
2 | CC1C(=O)C(C)C(c2ccc(Cl)cc2)N(C(=O)CN2CCN(C)CC2)C1c1ccc(Cl)cc1 (centres undefined) | 37.6 | 37.9 | 12.5 (≈ 25.6 µM) | 37.55 | 37.85 | 6.25 (≈ 12.8 µM) | 37.95 | 37.8 | 36.5 | 12.5 (≈ 25.6 µM) | 50 (≈ 102 µM) | 37.3 | 38.9 | 22.5 | 25 (≈ 51.2 µM) | 37.75 | 12.5 (≈ 25.6 µM) | 6.25 (≈ 12.8 µM) | 6.25 (≈ 12.8 µM) | 25 (≈ 51.2 µM) | Activity (Rattus norvegicus [13]): 37.4 °C; Activity (Rattus norvegicus [14]): 37.92 °C
3 | CC1C(=O)CC(c2ccc(Cl)cc2)N(C(=O)CN2CCN(C)CC2)C1c1ccc(Cl)cc1 (centres undefined) | 37.7 | 37.96 | 6.25 (≈ 13.2 µM) | 37.65 | 37.92 | 50 (≈ 105 µM) | 37.05 | 37.89 | 70.4 | 6.25 (≈ 13.2 µM) | 12.5 (≈ 26.3 µM) | 37.5 | 61.6 | 49.2 | 25 (≈ 52.7 µM) | 37.85 | 25 (≈ 52.7 µM) | 25 (≈ 52.7 µM) | 12.5 (≈ 26.3 µM) | 50 (≈ 105 µM) | Activity (Rattus norvegicus [13]): 37.65 °C; Activity (Rattus norvegicus [14]): 37.95 °C
4 | Cc1ccc(C2C(C)C(=O)C(C)C(c3ccc(C)cc3)N2C(=O)CN2CCN(C)CC2)cc1 (centres undefined) | 37.9 | 38.02 | 25 (≈ 55.9 µM) | 37.8 | 38.95 | 50 (≈ 112 µM) | 38.11 | 37.95 | 54.6 | 50 (≈ 112 µM) | 25 (≈ 55.9 µM) | 37.6 | 33.1 | 42.6 | 12.5 (≈ 27.9 µM) | 37.9 | 100 (≈ 223 µM) | 12.5 (≈ 27.9 µM) | 25 (≈ 55.9 µM) | 12.5 (≈ 27.9 µM) | Activity (Rattus norvegicus [13]): 37.7 °C; Activity (Rattus norvegicus [14]): 38.01 °C
5 | COc1ccc(C2C(C)C(=O)C(C)C(c3ccc(OC)cc3)N2C(=O)CN2CCN(C)CC2)cc1 (centres undefined) | 37.8 | 38.01 | 50 (≈ 104 µM) | 37.85 | 38.95 | 12.5 (≈ 26.1 µM) | 38.1 | 37.95 | 59.1 | 6.25 (≈ 13 µM) | 100 (≈ 208 µM) | 37.6 | 38.7 | 46.2 | 25 (≈ 52.1 µM) | 37.9 | 25 (≈ 52.1 µM) | 25 (≈ 52.1 µM) | 25 (≈ 52.1 µM) | 12.5 (≈ 26.1 µM) | Activity (Rattus norvegicus [13]): 37.7 °C; Activity (Rattus norvegicus [14]): 38.01 °C
6 | C[C@@H]1[C@H](O)[C@@H](C)/C=C/C=C/C=C/C=C/C=C/C=C/C=C/[C@H](O[C@@H]2O[C@H](C)[C@@H](O)[C@H](N)[C@@H]2O)C[C@@H]2O[C@](O)(C[C@@H](O)C[C@@H](O)[C@H](O)CC[C@@H](O)C[C@@H](O)CC(=O)O[C@H]1C)C[C@H](O)[C@H]2C(=O)O [AMPHOTERICIN B] | – | – | – | – | – | – | – | – | – | 25 (≈ 27.1 µM) | – | – | – | – | 50 (≈ 54.1 µM) | – | – | – | 25 (≈ 27.1 µM) | 50 (≈ 54.1 µM) | –
